Assay outcomes (PubChem BioAssay)
The list is not random: actives were taken first. Their share in the collection is about 2.9%.
A3A deaminase: APOBEC3A ssDNA deaminase inhibitors, primary screen, selectivity assay for APOBEC3G inhibitor project, biochemical, FAM/TAMRA oligo cleavage fluorescence; recombinant A3A, FAM/TAMRA ssDNA deamination fluorescence; inhibition, % at 20 µM; 330,000 tested, 0.41% active;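 active means at least 40% inhibition at 20 µM here, with at most 30% in a related deaminase screen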
Target sequence (P31941 whole entry, looked up): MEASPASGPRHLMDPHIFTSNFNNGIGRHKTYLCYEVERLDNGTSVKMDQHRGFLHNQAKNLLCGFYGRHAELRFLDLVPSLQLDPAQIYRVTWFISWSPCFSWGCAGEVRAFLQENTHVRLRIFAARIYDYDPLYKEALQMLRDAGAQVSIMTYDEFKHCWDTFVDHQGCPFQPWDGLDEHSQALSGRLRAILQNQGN
core dimer inh: inhibitors of HCV core protein dimerization, primary screen, biochemical, TR-FRET, high-throughput; TR-FRET GST/Flag-core106 dimerization, 1536-well; inhibition, % at 5 µM; 300,000 tested, 0.33% active;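 active means inhibition above the mean of all tested compounds plus 3 SD, set per screening campaign, cut at about 45% in these data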
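Assay system: Tagged HCV core106 pair (GST and Flag) | Buffer or medium: KF-containing HEPES buffer, pH 7.45, DTT, CHAPS, BSA | Also added: Eu donor and XL665 acceptor anti-tag antibodies | Dosing: One concentration, 5 µM, in 0.5% DMSO | Timing: 4 h at 22.5 °C | Technique: TR-FRET 671 and 617 nm emission | Repeats: Singlicate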
ABHD5-PLIN5 inh: ABHD5-PLIN5 interaction inhibitors, primary screen, cell lysate, split luciferase complementation, luminescence. Split G. princeps luciferase complementation, 4 h. 360,000 tested, 0.78% active. inhibition, % at 4 µM. Perilipin-5 (Homo sapiens) + 1-acylglycerol-3-phosphate O-acyltransferase ABHD5 (Homo …;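 active means inhibition above the mean inhibition across every tested compound plus 3 SD, cut at about 22% in these data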
NS3 helicase inh: inhibitors of HCV NS3 helicase, primary screen, biochemical, Cy5 molecular beacon fluorescence; NS3 helicase DNA unwinding; inhibition, % at 10.9 µM; 290,000 tested, 0.56% active; AID 1800, 2009;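 active means inhibition above the mean of all tested compounds plus 3 SD, set per campaign, cut at about 35% in these data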
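Assay system – hepatitis C virus NS3 helicase domain fragment enzyme · Buffer or medium – MOPS pH 6.5, MgCl2, DTT, Tween20, BSA · Reagent – Cy5/quencher beacon DNA duplex and ATP to start · Compound – single 10.9 µM dose · Timing – 1 h at 25 °C · Technique – Cy5 beacon fluorescence read at start and 1 h · Measure – % inhibition of unwinding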
A3G deaminase: APOBEC3G DNA deaminase inhibitors, primary screen, biochemical, fluorescence, single-stranded DNA substrate, uHTS; DNA dC->dU-editing enzyme APOBEC-3G (Homo sapiens), Q9HC16; recombinant A3G, ssDNA deamination FAM/TAMRA fluorescence; inhibition, % at 20 µM; 330,000 tested, 0.28% active; AID 493012, 2011;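 active means inhibition of at least 40% at 20 µM, with no more than 30% in the related APOBEC3A deaminase screen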
Target sequence (Q9HC16 whole entry, looked up): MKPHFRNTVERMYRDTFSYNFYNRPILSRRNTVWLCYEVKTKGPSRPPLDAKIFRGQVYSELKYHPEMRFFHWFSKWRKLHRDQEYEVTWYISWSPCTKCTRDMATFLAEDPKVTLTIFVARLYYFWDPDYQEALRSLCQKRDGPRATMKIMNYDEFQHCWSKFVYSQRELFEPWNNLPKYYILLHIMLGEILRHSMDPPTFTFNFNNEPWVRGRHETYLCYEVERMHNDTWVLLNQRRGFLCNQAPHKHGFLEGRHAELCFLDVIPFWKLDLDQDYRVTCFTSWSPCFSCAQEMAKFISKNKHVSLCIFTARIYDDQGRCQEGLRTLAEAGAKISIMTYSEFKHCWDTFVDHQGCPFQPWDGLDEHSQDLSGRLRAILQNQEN
PRMT1 inh: PRMT1 methyltransferase inhibitors, primary screen, biochemical, fluorescence polarization. Protein arginine N-methyltransferase 1 (Homo sapiens), Q99873. recombinant PRMT1, activity-based probe fluorescence polarization. inhibition, % at 2.79 µM. 370,000 tested, 1.3% active;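 active means inhibition above about 21% made by adding two undisclosed values, limit read from the data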
A3G conf: APOBEC3G deaminase inhibitor retest, confirmation, biochemical, fluorescence, single-stranded DNA substrate, single concentration; shares compounds with A3G deaminase; recombinant A3G ssDNA deaminase, UDG/FAM-TAMRA fluorescence; inhibition, % at 20 µM; 890 tested, 72% active; AID 493152, 2011;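 active means inhibition reaching a set limit in any replicate at 20 µM, the limit being 80% of the first screen's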
UDG A3G counter: E. coli UDG inhibitors, confirmation, counter-screen for APOBEC3G inhibitor project, biochemical, single concentration, fluorescence, FAM/TAMRA oligo; shares compounds with A3G deaminase; UDG counterscreen; inhibition, % at 20 µM; 710 tested, under 10 active;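 active means compounds giving 40% or more inhibition at 20 µM in any one of the three replicates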;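 further: inhibitors lower the FAM signal released by uracil excision and alkaline cleavage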
ABHD5 PLIN5 conf: ABHD5-PLIN5 interaction inhibitors, confirmation, biochemical, luminescence; shares compounds with ABHD5-PLIN5 inh; inhibition, % at 4 µM; 2,200 tested, 67% active; in the data active means inhibition above about 23%
HNF4 counter: HNF4 dimerization inhibitors, counter-screen for ABHD5-PLIN5 interaction inhibitor project, biochemical, split-luciferase complementation, luminescence; 2,200 tested, 77% active; shares compounds with ABHD5-PLIN5 inh; inhibition, % at 4 µM; AID 651674, 2012;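 active means mean inhibition across replicate wells exceeding the computed hit threshold, cut at about 13% in these data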;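 further: light from luciferase halves that rejoin when HNF4 fusion proteins dimerize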
Numbers stand for hits; – = inactive; · = no result given.

SMILES | A3A deaminase | core dimer inh | ABHD5-PLIN5 inh | NS3 helicase inh | A3G deaminase | PRMT1 inh | A3G conf | UDG A3G counter | others
COc1ccc(OC)c2c1C(=O)C(Cl)=C(Cl)C2=O | – | – | 92.8 | – | 87.9 | 90.9 | 92.0 | – | ABHD5 PLIN5 conf=103.5;HNF4 counter=110.8
CCSc1n[nH]c(=S)s1 | – | – | – | – | 52.2 | – | 59.2 | –
CC(C)NC(=O)Nc1ccc2c(c1)C(=O)N([C@H](C)CO)C[C@H](C)[C@@H](CN(C)C(=O)Nc1ccc3c(c1)OCO3)O2 | – | · | – | · | – | – | · | ·
O=C(Cc1ncon1)Nc1ccc(F)c(F)c1F | – | – | – | – | 66.2 | – | – | ·
O=C(CSc1ccsc1[N+](=O)[O-])NCCc1ccc(Cl)cc1 | – | – | – | – | – | – | · | ·
Cc1ccc(C)c(NC(=O)CSc2c(C)n[nH]c2C)c1 | – | – | – | – | – | – | · | ·
O=C(CCS(=O)(=O)c1ccc(F)cc1)Nc1nc(-c2ccncc2)cs1 | – | – | – | – | 61.1 | – | 52.6 | ·
O=C(CN1CCN(c2ccc(O)cc2)CC1)Nc1ccc(SC(F)F)cc1 | – | – | – | – | 42.8 | – | – | ·
CCOC(=O)c1cc2c(ccn2C)n1CC(=O)N(Cc1ccccc1)c1ccc(F)cc1 | – | – | – | – | – | – | · | ·
C=C(C)C(=O)Nc1cccc(C2=NOC3(C2)C[C@@H](C(N)=O)N(C(=O)c2cc([N+](=O)[O-])cc([N+](=O)[O-])c2C)C3)c1 (some centres undefined) | – | – | – | · | 43.6 | – | 59.3 | –
Cc1cccc(CC(=O)NCCS(=O)(=O)N2CCN(c3ccccc3)CC2)c1 | · | · | – | · | · | – | · | ·
C=CCn1c(-c2sc3nc(C)cc(C)c3c2N)n[nH]c1=S | – | – | – | – | 49.3 | – | 77.1 | –
COc1ccc(S(=O)(=O)n2nc(OC(=O)c3cccs3)cc2N)cc1 | – | – | – | – | 53.8 | – | – | ·
CCOc1ccc(N)c(SSc2cc(OCC)ccc2N)c1 | – | – | 72.8 | – | 72.1 | 86.0 | 96.1 | – | ABHD5 PLIN5 conf=81.5;HNF4 counter=96.6
CC1(C(=O)NS(=O)(=O)c2ccccc2C(F)(F)F)CCN1C(=O)c1cccc(F)c1 (centres undefined) | · | · | – | · | · | – | · | ·
CC(C)c1ccc(OCCCN2CCC(C(O)(c3ccccc3)c3ccccc3)CC2)cc1 | · | · | · | · | · | – | · | ·
COc1ccc(NS(=O)(=O)c2ccc(F)c(F)c2F)cc1S(=O)(=O)N1CCOCC1 | – | · | – | · | – | – | · | ·
Cc1nc2ccc(Nc3nc4cc(S(=O)(=O)N5CCOCC5)ccc4o3)cc2s1 | – | – | – | – | 56.1 | – | 46.6 | –
CCCCn1c(-c2nn(C)c(C)c2Cl)n[nH]c1=S | – | – | – | – | 40.5 | – | 77.7 | –
O=C(NC1=N[C@@]2(C=C3CCCCC3n3c(=O)n(-c4ccccc4)c(=O)n32)[C@H](Cc2ccccc2)N1Cc1ccccc1)c1ccccc1 (some centres undefined) | · | · | · | · | · | – | · | ·
COCCNC(=O)c1cc2ncc(Br)cn2n1 | – | – | – | – | – | – | · | ·
COC(=O)CSc1n[nH]c(=S)s1 | – | – | – | – | 49.9 | – | 64.9 | –
O=C(COc1ccc(Cl)cc1)Nc1nc(-c2ccncc2)cs1 | – | – | – | – | 42.2 | – | – | ·
C=C(C)C(=O)Nc1cccc(C2=NOC3(C2)C[C@H](C(N)=O)N(C(=O)c2ccccc2)C3)c1 (some centres undefined) | – | – | – | · | 62.8 | – | 65.3 | –
COC(=O)c1cc2c(c3c4cc(F)ccc4n(S(=O)(=O)c4cccc(C)c4)c13)C(=O)N(Cc1ccco1)C2 | · | · | · | · | · | – | · | ·
SMILES | A3A deaminase | core dimer inh | ABHD5-PLIN5 inh | NS3 helicase inh | A3G deaminase | PRMT1 inh | A3G conf | UDG A3G counter | others
CCOC(=O)NC1(NC(C)C)Oc2ccccc2O1 | – | – | – | – | – | – | · | ·
CCN(CC)C(=O)c1sc2nc(N3CCOCC3)c3c(c2c1N)CCCC3 | – | – | – | – | 49.4 | 23.6 | – | ·
O=C(O)CN1C(=O)/C(=C\c2cc(Br)ccc2OCc2ccc(F)cc2)SC1=S | – | – | – | – | – | – | · | ·
CCCCn1c(N)c(N(CC(C)C)C(=O)C2CCN(S(=O)(=O)c3ccc(C)cc3C)CC2)c(=O)[nH]c1=O | – | – | – | · | – | – | · | ·
CCOC(=O)c1cc(C#N)c(SCC(=O)c2cc(C#N)c(SC)nc2C)[nH]c1=O | – | – | – | – | 43.3 | – | 16.5 | –
CCOC(=O)/C(C#N)=C1\SS/C(=C(/C#N)C(=O)OCC)S1 | – | – | · | – | – | · | · | ·
O=C1CC(N2CCSCC2)C(=O)N1c1ccc(Br)cc1 (centres undefined) | – | – | – | – | – | – | · | ·
COc1ccc(S(=O)(=O)NNC(N)=S)cc1 | – | – | – | – | – | – | · | ·
CN(Cc1ccccc1)C(=O)[C@@H]1CCCN1C(=O)[C@@H]1CCCN1C(=O)c1ccccc1 | · | · | – | · | · | – | · | ·
C=CCn1c(-c2cc(OC)cc(OC)c2)n[nH]c1=S | – | – | – | – | 43.2 | – | 81.7 | –
Cc1ccc2c(c1)C(=O)C(=O)N2Cc1ccc(Br)cc1 | – | · | – | · | – | – | · | ·
COC(=O)N1CCc2c(sc(NC(=O)C3COc4ccccc4O3)c2C(N)=O)C1 (centres undefined) | – | – | 39.9 | · | 49.7 | – | 20.9 | – | ABHD5 PLIN5 conf=–;HNF4 counter=–
Cc1ccc(N=Cc2cccc(O)c2O)c(C)c1 | – | – | – | – | 75.0 | – | 31.0 | ·
S=c1[nH]nc(-c2ccccc2)n1C1C=CCCC1 (centres undefined) | – | – | – | – | 42.1 | – | 79.4 | –
